Here are results for 8 molecules from ChEMBL document CHEMBL4266038, “Total Synthesis of Xanthoangelol B and Its Various Fragments: Toward Inhibition of Virulence Factor Production of Staphylococcus aureus” (J Med Chem, 2018).

Activity calls are given as the source filed them. No cut-off for these calls is given here.

Data set [1] has as its system Staphylococcus aureus subsp. aureus USA300. Briefly: Inhibition of Staphylococcus aureus USA300 SaeRS assessed as reduction in aureolysin gene expression at 8 uM after 6 hrs by qRT-PCR analysis.
The test system is the same in data set [2]. Briefly: Inhibition of Staphylococcus aureus USA300 SaeRS assessed as reduction in gamma-hemolysin gene expression at 8 uM after 6 hrs by qRT-PCR analysis.
The test system of data set [3] is HeLa. The data set is described as follows: Cytotoxicity against human HeLa cells assessed as reduction in cell viability at 8 uM after 72 hrs by fluorescein diacetate/propidium iodide double staining based confocal microscopy.
Data set [4] deals with Staphylococcus aureus. Briefly: Antivirulence activity in Staphylococcus aureus USA300-infected Galleria mellonella larvae model assessed as larvae survival at 4.1 mg/kg injected at 2 hrs post infection at every 12 hr interval for 72 hrs (reference value: 20%). The data set is classed as functional. The method in brief: (§1)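 G. mellonella larvae, 10 per group, were each injected with 20 µl of USA300 inoculum (5x10^6 cfu) into the lower left proleg and held at 37 °C in the dark without food. Treatment was given after infection and repeated every 12 h over 72 h, at doses up to 4.085 or 4.262 mg/kg body weight. Survival was scored daily along with activity, silk production and melanization.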

Data set [5] relates to Staphylococcus aureus. The data set is described as follows: Antibacterial activity against Staphylococcus aureus USA300 assessed as log reduction in bacterial burden after 72 hrs. It counts as functional, organism-based. The method in brief:
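Galleria mellonella larvae (10 per group) injected in the lower left proleg with 5x10^6 cfu USA300 in 20 µl, held at 37 °C in the dark; treatment began 2 h post infection and was re-injected every 12 h for 72 h. Haemolymph was plated on blood agar to count S. aureus burden at 72 h.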

In data set [6] the test system is Staphylococcus aureus. Briefly: Growth inhibition of Staphylococcus aureus USA300 at 64 uM after 20 hrs. It counts as organism-based. The method in brief: (§2)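 USA300 was grown in TSB at 37 °C with shaking at 250 rpm. Growth was followed in the presence of compound for 8 h and for 20 h, in triplicate.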
Data set [7] deals with Staphylococcus aureus. The data set is described as follows: Growth inhibition of Staphylococcus aureus USA300 at 16 uM after 20 hrs. The data set is classed as organism-based. The method in brief: as §2
Data set [8] concerns Staphylococcus aureus subsp. aureus USA300. Briefly: Inhibition of Staphylococcus aureus USA300 SaeRS assessed as reduction in alpha-hemolysin gene expression at 8 uM after 6 hrs by qRT-PCR analysis. (In qPCR the cycle at which signal appears reflects the starting amount.)
Data set [9] has as its system HeLa. Briefly: Cytotoxicity against human HeLa cells assessed as reduction in cell viability at >IC50 concentration after 72 hrs by fluorescein diacetate/propidium iodide double staining based confocal microscopy.
For data set [10], the target named is T1, Histidine protein kinase SaeS (Staphylococcus aureus (strain NCTC 8325)) (UniProt Q2G2U1).
T1 sequence (whole entry): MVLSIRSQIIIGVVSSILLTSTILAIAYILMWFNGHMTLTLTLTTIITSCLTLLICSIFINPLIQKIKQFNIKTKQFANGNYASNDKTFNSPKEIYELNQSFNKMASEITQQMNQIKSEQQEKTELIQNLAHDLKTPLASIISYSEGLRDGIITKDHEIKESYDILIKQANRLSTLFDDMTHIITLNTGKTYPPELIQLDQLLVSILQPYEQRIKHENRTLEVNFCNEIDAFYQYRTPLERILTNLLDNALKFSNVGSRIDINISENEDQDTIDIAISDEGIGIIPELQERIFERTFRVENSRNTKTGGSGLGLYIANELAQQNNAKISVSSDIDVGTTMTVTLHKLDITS
The data set is described as follows: Inhibition of phosphotransfer reaction from recombinant Staphylococcus aureus phosphorylated His6-tagged SaeS kinase domain to Staphylococcus aureus SaeR expressed in Escherichia coli BL21(DE3) at 0.2 mM after 60 mins by coomassie-brilliant blue staining based SDS PAGE/autoradiographic analysis.

Data set [11] relates to Staphylococcus aureus. The data set is described as follows: Antivirulence activity in Staphylococcus aureus USA300-infected Galleria mellonella larvae model injected at every 12 h interval for 72 hrs. The data set is classed as functional, organism-based. The method in brief: as §1
Data set [12] concerns Staphylococcus aureus subsp. aureus USA300. The data set is described as follows: Inhibition of Staphylococcus aureus USA300 SaeRS assessed as reduction in staphylokinase gene expression at 8 uM after 6 hrs by qRT-PCR analysis. The method in brief:
(§3)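 S. aureus cultures were treated with compound for 6 h. Total RNA was stabilised and purified with enzymatic disruption, then reverse-transcribed with random hexamers. qRT-PCR used an intercalating dye, with transcripts normalised to 16S rRNA, in triplicate.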

The subject of data set [13] is Staphylococcus aureus. The data set is described as follows: Reduction in Staphylococcus aureus USA300 sarA gene expression at 8 uM after 6 hrs by qRT-PCR analysis. It counts as functional. The method in brief: as §3
Data set [14] has as its system Staphylococcus aureus subsp. aureus USA300. The data set is described as follows: Inhibition of Staphylococcus aureus USA300 GFP-fused SaeRS at 20 uM after 8 hrs by fluorescence-based assay. The method in brief:
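Reporter strain S. aureus carrying a P_hlam-gfp fusion (kept on chloramphenicol 5 µg/ml) was grown in TSB to OD600 = 1 and diluted to 5x10^5 cells/ml with compound; DMSO served as blank. Cultures were shaken at 37 °C for 8 h, then GFP (ex 485/em 515 nm) and OD600 were read.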

In data set [15] the test system is Staphylococcus aureus. The data set is described as follows: Antivirulence activity in Staphylococcus aureus USA300-infected Galleria mellonella larvae model assessed as larvae survival at 4.3 mg/kg injected at 2 hrs post infection at every 12 hr interval for 72 hrs (reference value: 20%). The data set is classed as functional. The method in brief:
as §1

For data set [16], the system named is Staphylococcus aureus subsp. aureus USA300. The data set is described as follows: Inhibition of Staphylococcus aureus USA300 SaeRS assessed as reduction in alpha-hemolysin gene expression at 10 uM after 6 hrs by qRT-PCR analysis.
Data set [17] shares this test system. The data set is described as follows: Inhibition of Staphylococcus aureus USA300 SaeRS assessed as reduction in staphylokinase gene expression at 10 uM after 6 hrs by qRT-PCR analysis. The method in brief: as §3
Data set [18] deals with Staphylococcus aureus. Briefly: Growth inhibition of Staphylococcus aureus USA300 up to 64 uM after 8 to 20 hrs. The data set is classed as organism-based. The method in brief:
as §2

Data set [19] has as its target T1, Histidine protein kinase SaeS (Staphylococcus aureus (strain NCTC 8325)). The data set is described as follows: Inhibition of phosphotransfer reaction from recombinant Staphylococcus aureus phosphorylated His6-tagged SaeS kinase domain to Staphylococcus aureus SaeR expressed in Escherichia coli BL21(DE3) at 0.2 to 1 mM after 60 mins by coomassie-brilliant blue staining based SDS PAGE/autoradiographic analysis.

Data set [20] concerns Staphylococcus aureus. Briefly: Reduction in Staphylococcus aureus USA300 sarA gene expression at 10 uM after 6 hrs by qRT-PCR analysis. It counts as functional. The method in brief:
as §3

Data set [21] has as its target T1, Histidine protein kinase SaeS (Staphylococcus aureus (strain NCTC 8325)). The data set is described as follows: Binding affinity to Staphylococcus aureus MBP-fused SaeS by STD-NMR spectrophotometry. The method in brief:
(§4)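 Saturation transfer difference 1D NMR with ligand fixed at 1.0 mM, prepared from a stock in deuterated DMSO. Protein was either 30 µM minimal SaeS kinase domain fused to maltose binding protein (MBP-SaeS) or 0.1 mM minimal kinase domain, dialysed into NMR buffer beforehand.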

Data set [22] has the same target. Briefly: Binding affinity to Staphylococcus aureus SaeS assessed as T2-rerelaxation time of compound peak at 1 mM by 1D CPMG method. The method in brief: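 Transverse-relaxation-filtered 1D NMR using a CPMG pulse train. Ligand fixed at 1.0 mM, from a stock in deuterated DMSO; minimal SaeS kinase domain at 0.1 mM, dialysed into NMR buffer.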
Data set [23] relates to Staphylococcus aureus subsp. aureus USA300. The data set is described as follows: Inhibition of Staphylococcus aureus USA300 SaeRS assessed as reduction in aureolysin gene expression at 10 uM after 6 hrs by qRT-PCR analysis.
Data set [24] has as its target T1, Histidine protein kinase SaeS (Staphylococcus aureus (strain NCTC 8325)). The data set is described as follows: Binding affinity to Staphylococcus aureus SaeS kinase domain at 1 mM by 1D-NMR analysis. The method in brief:
as §4

Data set [25] concerns Staphylococcus aureus subsp. aureus USA300. Briefly: Inhibition of Staphylococcus aureus USA300 SaeRS assessed as reduction in gamma-hemolysin gene expression at 10 uM after 6 hrs by qRT-PCR analysis.

As to `C=C(C)C(O)CC/C(C)=C/Cc1c(O)ccc(C(=O)/C=C/c2ccc(O)cc2)c1O` (centres undefined) [XANTHOANGELOL B], the inhibition entry in data set [1], in data set [2], in data set [8] and in data set [12] was “Active” in each case. The Activity result in the data set on HeLa [3] was “Non-Toxic”; in the data set with Staphylococcus aureus [5] it was “Dose-dependent effect”; in the data set with HeLa [9] it was “Non-Toxic”; in the data set on Staphylococcus aureus [11], “Dose-dependent effect”. The survival at 4.1 mg/kg with Staphylococcus aureus [4] amounted to 100%. Further, the “growth inhibition (GI)” value with Staphylococcus aureus [6] and with Staphylococcus aureus [7] was “Toxic” throughout. Besides, the inhibition entry in [10] is “inactive”. Also, the outcome in the data set on Staphylococcus aureus [13] was inactive.

Consider `COc1ccc(C(=O)/C=C/c2ccc(O)cc2)c(O)c1C/C=C(\C)CCC=C(C)C`, for which the inhibition entry in [14] is “inactive”.

Consider `C=CCc1c(O)ccc(C(=O)/C=C/c2ccc(O)cc2)c1O`, for which the inhibition result in data set [14] was “inactive”.

As for `C=C(C)CCC=C(C)C`, the inhibition result in data set [14] is “inactive”.

Consider `CC(C)=CCC/C(C)=C/Cc1c(O)ccc(C(=O)/C=C/c2ccc(O)cc2)c1O`, for which, in data set [14], the inhibition entry was “inactive”.

Take `C=C(C)C(O)CC/C(C)=C/Cc1c(O)ccc(C(=O)CC(O)c2ccc(O)cc2)c1O` (centres undefined): the Activity entry is “Non-Toxic” in the data set with HeLa [3], “Dose-dependent effect” in the data set with Staphylococcus aureus [5], “Non-Toxic” with HeLa [9] and “Dose-dependent effect” with Staphylococcus aureus [11]. Further, the survival at 4.3 mg/kg in the data set with Staphylococcus aureus [15] came out at 100%. For the same molecule, the inhibition entry in data set [16], in data set [17], in [23] and in data set [25] was “Active” in each case. Besides, in the data set on Staphylococcus aureus [18], the “growth inhibition (GI)” value was “Non-Toxic”. Further, the inhibition result in [19] is “inactive”. Besides, the result with Staphylococcus aureus [20] was inactive. Moreover, the result in [21], in data set [22] and in data set [24] was Active.

In the case of `O=C(/C=C/c1ccc(O)cc1)c1ccc(O)cc1O`, the inhibition result in data set [14] was “inactive”.

On to `C=CCc1c(O)ccc(C(C)=O)c1O`, for which the inhibition result in data set [14] was “inactive”.
